A word on the logD: it is lipophilicity at a set pH, counting ionised and neutral species. A higher logD goes with a more lipophilic compound. As a reminder, the Cmax is the highest concentration seen after dosing. What is called Tmax is the time from dosing to the highest level. The clearance is a measure of how efficiently the substance is removed, as volume per time. A low value points to inefficient removal. In general, AUC(0-inf) refers to the area under the concentration-time curve extrapolated to infinity. In general, bioavailability refers to the share of a dose that reaches the circulation, judged against a reference dose that is usually intravenous. Low values mean little systemic uptake, high ones much systemic uptake. One may read the Papp A→B as how fast a substance crosses the layer from the apical side.

Structures are written as SMILES. Where a SMILES comes first, the peptide text is derived from it. [ ]: non-standard residue; d: D form. The star is where a group is joined. NMeAbu(4-morpholino) = CN[C@@H](CCN1CCOCC1)C(=O)O; NMeY = CN[C@@H](Cc1ccc(O)cc1)C(=O)O; NMeCha = CN[C@@H](CC1CCCCC1)C(=O)O; NMeF = CN[C@@H](Cc1ccccc1)C(=O)O; NMeD = CN[C@@H](CC(=O)O)C(=O)O; dNMeL = CN[C@H](CC(C)C)C(=O)O; Morpholide = C1CN(*)CCO1; NMeA = CN[C@@H](C)C(=O)O; Piperidide = C1CCN(*)CC1

These results are taken from ChEMBL document CHEMBL3217723, “Optimizing PK properties of cyclic peptides: the effect of side chain substitutions on permeability and clearance()” (Medchemcomm, 2012).

Series [1] can be described thus: Lipophilicity, log D of the compound at pH 7.4 by shake-flask method. The class given is physicochemical. The note with it: buffer.
A short description of series [2]: Intrinsic clearance in human liver microsomes by LC-MS/MS analysis. The class given is ADME. The note with it: read-out: CLH. In outline: (§1)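 Compound at 1 µM with liver microsomes (CYP 0.25 µM) in 0.1 M potassium phosphate, pH 7.4, at 37 °C. Final solvent was 0.975% acetonitrile and 0.025% DMSO. Mix prewarmed 5 min, then started with 1.3 mM NADPH; no-NADPH controls were run. Sampled at 0–60 min into acetonitrile and followed by LC-MS/MS for substrate loss. T1/2 was scaled to CLint by the well-stirred model.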
Background: Microsomes from liver hold many membrane-bound enzymes, among them those of drug oxidation.

Series [3] is described as follows: Intrinsic clearance in rat liver microsomes by LC-MS/MS analysis. The class given is ADME. The note with it: read-out: CLH. In outline: as §1
A short description of series [4]: Cmax in male Wistar-Han rat at 10 mg/kg, po. The note with it: in vivo. The class given is ADME, organism-based. Further details: dose 10 mg/kg, route oral.
Series [5] in a line: Tmax in male Wistar-Han rat at 10 mg/kg, po. The class given is ADME, organism-based. Further details: dose 10 mg/kg, route oral. To be noted: in vivo.
A short description of series [6]: Plasma clearance in male Wistar-Han rat at 1.48 mg/kg, iv. The class given is ADME, organism-based. Further details: dose 1.48 mg/kg, route intravenous. Summed up:
(§2)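 Jugular vein-cannulated male Wistar-Hannover rats (230-250 g; n = 3) given a 30 s tail-vein bolus in SEDDS/dextrose or propylene glycol/20 mM sodium phosphate (pH 7.4) vehicles. Blood sampled 0.03–24 h via cannula into K2EDTA. Plasma proteins precipitated, LC-MS/MS. Non-compartmental: CLp = dose/AUC0-∞ (linear trapezoid); Vdss; T1/2 = 0.693/terminal log-linear slope.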

The nature of series [7]: Volume of distribution at steady state in male Wistar-Han rat at 1.48 mg/kg, iv. The class given is ADME, organism-based. Further details: dose 1.48 mg/kg, route intravenous. To be noted: in vivo, read-out: Vdss. Summed up:
as §2

Series [8] in a line: AUC (0 to infinity) in male Wistar-Han rat at 1.48 mg/kg, iv. The class given is ADME, organism-based. To be noted: plasma. Further details: time infinity, dose 1.48 mg/kg, route intravenous. In outline: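 Jugular vein-cannulated male Wistar-Hannover rats (230-250 g), n = 3, fed ad libitum; 30 s tail-vein injection in 10% SEDDS:90% sterile dextrose, 1:1 propylene glycol:20 mM sodium phosphate (pH 7.4), or 10% propylene glycol:90% 20 mM sodium phosphate (pH 7.4). Blood via cannula to 24 h, K2EDTA plasma, LC-MS/MS against standard curve; non-compartmental AUC0-∞ by linear trapezoid rule.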

The nature of series [9]: AUC (0 to infinity) in male Wistar-Han rat at 10 mg/kg, po. The note with it: plasma. The class given is ADME, organism-based. On the set-up: time infinity, dose 10 mg/kg, route oral. In outline:
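Jugular vein-cannulated male Wistar-Hannover rats (230-250 g), n = 3, fasted overnight and fed after the 4 h sample; oral dosing in the i.v. formulations, except the SEDDS formulation used 90% water. Serial blood 0.083–24 h, K2EDTA plasma, LC-MS/MS against standard curve; non-compartmental AUC0-∞ by linear trapezoid rule.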

The nature of series [10]: Terminal elimination half life in Wistar-Han rat at 1.48 mg/kg, iv. To be noted: in vivo, read-out: beta t1/2 (converted). Further details: dose 1.48 mg/kg, route intravenous. The class given is ADME, organism-based. In outline: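 Jugular vein-cannulated male Wistar-Hannover rats (230–250 g, n = 3) received a tail-vein bolus over 30 s. Vehicle depended on compound: SEDDS/dextrose or propylene glycol/20 mM sodium phosphate pH 7.4. Blood was drawn at 0.03–24 h into K2EDTA and the plasma analyzed by LC-MS/MS. Non-compartmental analysis gave T1/2 = 0.693/|terminal ln-slope|.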

The nature of series [11]: Terminal elimination half life in Wistar-Han rat at 10 mg/kg, po. The class given is ADME, organism-based. On the set-up: dose 10 mg/kg, route oral. To be noted: in vivo, read-out: beta t1/2 (converted). In outline:
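Male Wistar-Hannover rats (230–250 g, n = 3), jugular-cannulated, were fasted overnight and dosed by oral gavage. Vehicle depended on compound: SEDDS/water or propylene glycol/sodium phosphate pH 7.4. Blood was collected at 0.083–24 h into K2EDTA and the plasma analyzed by LC-MS/MS. Terminal half-life came from the non-compartmental ln-concentration slope.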

A short description of series [12]: Oral bioavailability in male Wistar-Han rat at 10 mg/kg. The class given is ADME, organism-based. The note with it: in vivo. In outline: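 Male Wistar-Hannover rats (230-250 g, cannulated; n = 3) fasted overnight, fed after the 4 h sample, and dosed orally in the i.v. formulations or 10% SEDDS:90% water. Serial blood sampled 0.083–24 h into K2EDTA. Plasma measured by LC-MS/MS against a standard curve. Cmax and Tmax read from individual profiles; F = oral AUC0-∞ relative to i.v. AUC0-∞.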

The nature of series [13]: Apparent permeability from apical to basolateral side in human Caco2 cells by LC-MS/MS analysis. The class given is ADME, cell-based. To be noted: Caco-2. In general terms: Caco-2 monolayers are a common model of the intestinal barrier.
A short description of series [14]: Drug excretion in male Wistar-Han rat urine. The class given is ADME. To be noted: read-out: Drug excretion.

In the case of `CC(C)C[C@@H]1NC(=O)[C@H](Cc2ccc(O)cc2)N(C)C(=O)[C@H]2CCCN2C(=O)[C@H](CC(C)C)NC(=O)[C@H](C)N(C)C(=O)[C@@H](CC(C)C)N(C)C1=O` (cyclo(L[dNMeL][NMeA]L[dP][NMeY])), in series [1], the logD was found to be 3.64. Further, in series [2], the CLint scaled came out at 190 mL/min/kg.
Regarding `CC(C)C[C@@H]1NC(=O)[C@H](Cc2ccc(O)cc2)N(C)C(=O)[C@H]2CCCN2C(=O)[C@H](CC(C)C)NC(=O)[C@H](CCN2CCOCC2)N(C)C(=O)[C@@H](CC(C)C)N(C)C1=O` (cyclo(L[dNMeL][NMeAbu(4-morpholino)]L[dP][NMeY])), the pH-dependent lipophilicity (logD) in series [1] stood at 2.79. Moreover, the CLint scaled in [2] came to 16 mL/min/kg.
With `CC(C)C[C@@H]1NC(=O)[C@H](Cc2ccc(O)cc2)N(C)C(=O)[C@H]2CCCN2C(=O)[C@H](CC(C)C)NC(=O)[C@H](CC2CCCCC2)N(C)C(=O)[C@@H](CC(C)C)N(C)C1=O` (cyclo(L[dNMeL][NMeCha]L[dP][NMeY])), in series [1], the pH-dependent lipophilicity (logD) was found to be 5.09.
Compound `CC(C)C[C@@H]1NC(=O)[C@H](Cc2ccc(O)cc2)N(C)C(=O)[C@H]2CCCN2C(=O)[C@H](CC(C)C)NC(=O)[C@H](CC(=O)N2CCOCC2)N(C)C(=O)[C@@H](CC(C)C)N(C)C1=O` (cyclo(L[dNMeL][NMeD](Morpholide)L[dP][NMeY])) displayed a logD in [1] of 2.78. In addition, the CLint scaled in series [2] was determined as 57 mL/min/kg.
`CC(C)C[C@@H]1NC(=O)[C@H](Cc2ccc(O)cc2)N(C)C(=O)[C@H]2CCCN2C(=O)[C@H](CC(C)C)NC(=O)[C@H](CC(=O)N2CCCCC2)N(C)C(=O)[C@@H](CC(C)C)N(C)C1=O` (cyclo(L[dNMeL][NMeD](Piperidide)L[dP][NMeY])) showed a logD in series [1] of 3.77. In addition, the CLint scaled in series [2] was greater than 300 mL/min/kg.
`CC(C)C[C@@H]1NC(=O)[C@H](Cc2ccc(O)cc2)N(C)C(=O)[C@H]2CCCN2C(=O)[C@H](CC(C)C)NC(=O)[C@H](CC(=O)O)N(C)C(=O)[C@@H](CC(C)C)N(C)C1=O` (cyclo(L[dNMeL][NMeD]L[dP][NMeY])): in series [1], the logD turned out to be 0.477. Moreover, the CLint scaled is less than 9 mL/min/kg in series [3] and less than 8 mL/min/kg in series [2]. This compound also registered a Cmax in series [4] of 17.3 ng/mL. In addition, in series [5], the Tmax came to 46.8 min. Besides, the clearance in series [6] amounted to 56.4 mL/min/kg. Also, the Vd in [7] was 0.36 L/kg. Further, the values for the AUC(0-inf) in series [8] and in series [9] were 441 ng·h/mL and 18.7 ng·h/mL, respectively. The values for the half-life in series [10] and in series [11] were 21.5 min and 284 min, respectively. In [12], the bioavailability turned out to be 0.469%. The apical-to-basolateral permeability (Papp A→B) in series [13] is 0.36 ×10⁻⁶ cm/s. Moreover, in [14], the dose excreted is less than 1%.
With `CC(C)C[C@@H]1NC(=O)[C@H](Cc2ccc(O)cc2)N(C)C(=O)[C@H]2CCCN2C(=O)[C@H](CC(C)C)NC(=O)[C@H](Cc2ccccc2)N(C)C(=O)[C@@H](CC(C)C)N(C)C1=O` (cyclo(L[dNMeL][NMeF]L[dP][NMeY])), in [1], the log distribution coefficient (logD) is 4.46. Further, in series [2], the CLint scaled turned out to be 170 mL/min/kg.
